MEKK3 PB1 HTS: raises or lowers MEK5 binding to the human MEKK3 PB1 domain | hit rate 1.4% among 290,000 | binding response (% of control), % at 10 µM | Q99759 | bead-based flow cytometry, Alexa488-MEK5 binding to MEKK3; actives lie on both sides; 0 = blocked by unlabeled MEK5, 100 = vehicle;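 active = binding response more than 3 SD above or below the average of its plate-row segment, actives on both sides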;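 note: Alexa488 bead fluorescence after subtracting the streptavidin-only scavenger bead signal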
Apaf-1 inh: blocks human Apaf-1 apoptosome activity | O14727 | reconstituted apoptosome caspase-3 activity, DEVD-Rh110 fluorescence | inhibition, % at 20 µM | hit rate 0.71% among 330,000; active = inhibition of at least 40% at 20 µM;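 note: plate controls were DMSO wells for no effect and DEVD-CHO caspase inhibitor wells for full effect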
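System – cell-free apoptosome with Apaf-1, procaspase-3 and caspase-9 · Buffer or medium – pH 7.5 Hepes buffer with CHAPS, BSA, DTT · Also added – cytochrome c with DEVD-Rh110 · Times – 30 min compound preincubation, 50 min activation, room temperature · Technique – Rh110 fluorescence intensity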
MEKK2mut PB1 HTS: signal of MEK5 binding to mutant human MEKK2 PB1 domain. bead flow cytometry, Alexa488-MEK5 binding to MEKK2 mutant. percent response, % at 10 µM. hit rate 0.35% among 290,000. AID 1530; in the data active = percent response above about 24%, passing the limit was not always enough
MEKK2wt PB1 HTS: raises or lowers MEK5 binding to wildtype human MEKK2 PB1 domain; Q9Y2U5; bead flow cytometry, Alexa488-MEK5 binding to MEKK2 WT; actives lie on both sides; binding response (% of control), % at 10 µM; hit rate 1.1% among 290,000; AID 1531; in the data active = binding response below about 67% or above about 130%
UBC13 polyUb: blocks human UBC13 polyubiquitin chain formation; AID 485273; P61088; inhibition, % at 20 µM; hit rate 0.47% among 330,000; TR-FRET; in the data active = inhibition above about 45%, passing the limit was not always enough
Target sequence (P61088 whole entry, looked up): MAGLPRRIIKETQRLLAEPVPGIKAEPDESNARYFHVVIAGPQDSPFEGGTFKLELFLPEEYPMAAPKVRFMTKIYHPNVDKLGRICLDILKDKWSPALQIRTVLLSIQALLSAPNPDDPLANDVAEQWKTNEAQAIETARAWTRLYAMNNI
UCH37 DUB inh: inhibitors of human deubiquitinating enzyme UCH37 | Q9Y5K5 | purified proteasome/UCH37, Ub-AMC cleavage fluorescence | inhibition, % (no concentration beside the values) | hit rate 0.33% among 330,000 | AID 588478;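 active = mean inhibition over replicate wells above about 20%, limit read from the data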;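 note: 0% = compound-free wells with enzyme and 100% = wells lacking proteasome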
Target sequence (Q9Y5K5 whole entry, looked up): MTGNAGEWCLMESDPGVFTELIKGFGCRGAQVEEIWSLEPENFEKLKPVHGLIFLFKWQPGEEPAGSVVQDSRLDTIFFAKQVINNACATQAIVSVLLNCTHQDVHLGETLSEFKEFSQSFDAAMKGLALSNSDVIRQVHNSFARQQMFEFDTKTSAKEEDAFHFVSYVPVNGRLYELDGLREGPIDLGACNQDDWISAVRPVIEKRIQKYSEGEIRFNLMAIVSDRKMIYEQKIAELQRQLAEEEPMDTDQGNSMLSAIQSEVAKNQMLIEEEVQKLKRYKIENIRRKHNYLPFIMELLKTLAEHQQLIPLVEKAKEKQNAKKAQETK
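Test system – human UCH37 enzyme supplied as purified proteasome complex · Incubation – 30 min preincubation with enzyme, 25 min cleavage at room temperature · Detection – AMC fluorescence from Ub-AMC cleavage, excitation 355 nm, emission 460 nm · Benchmarks – no-proteasome wells (full inhibition) and compound-free wells (no inhibition)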
MEKK2wt confirm: raises or lowers MEK5 binding to wildtype human MEKK2, retest | shares compounds with MEKK3 PB1 HTS | bead flow cytometry, Alexa488-MEK5 binding to MEKK2 WT; actives lie on both sides | binding response (% of control), % at 10 µM | hit rate 2.4% among 5,900; in the data active = binding response below about 16% or above about 210%; inactive = in between
MEKK2mut confirm: signal of MEK5 binding to mutant human MEKK2, retest; AID 1893; hit rate 2% among 5,900; percent response, % at 10 µM; shares compounds with MEKK3 PB1 HTS; bead flow cytometry, Alexa488-MEK5 binding to MEKK2 mutant; in the data active = percent response mostly above about 71%, no sharp cut-off; inactive = mostly below about 38%;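 note: higher means compound restores mutant binding toward wildtype level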
MEKK3-MEK5 inh: MEKK3-MEK5 PB1 inhibition, single concentration confirmation. binding response (% of control), % at 10 µM. shares compounds with MEKK3 PB1 HTS. bead flow cytometry, Alexa488-MEK5 binding to MEKK3; active compounds read low. hit rate 1.8% among 5,900;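 active = binding response below 72% of control, or above a set upper limit, though filed actives all read lower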;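 note: 100% = DMSO only wells and 0% = binding blocked by excess unlabeled MEK5; lower values mean stronger disruption of MEK5 binding to MEKK3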
* hit, by the source's call; [ ] = remark or other dose. Sampled rows, rich in hits. Any-hit rate of the full collection: about 3%.

Screening COc1ccc(OCCOc2ccc(C)nc2[N+](=O)[O-])cc1 returned MEKK3 PB1 HTS 106, Apaf-1 inh -2, MEKK2mut PB1 HTS 4, MEKK2wt PB1 HTS 104, UBC13 polyUb -1 and UCH37 DUB inh 5.
`CCCCNC(=O)c1ccc2nc(-c3ccco3)c(-c3ccco3)nc2c1` gave MEKK3 PB1 HTS 99, Apaf-1 inh 28, MEKK2mut PB1 HTS 4, MEKK2wt PB1 HTS 94, UBC13 polyUb -79 and UCH37 DUB inh -54.
Screening C/C(CC(=O)Nc1ccccc1-c1ccccc1)=N\NC(=O)COc1ccc(C)cc1Br returned MEKK3 PB1 HTS 109, Apaf-1 inh 33, MEKK2mut PB1 HTS 4, MEKK2wt PB1 HTS 105 and UBC13 polyUb -7.
O=C(NCCNC(=O)c1cc(OCC(F)(F)F)ccc1OCC(F)(F)F)Nc1cccc(C(F)(F)F)c1 was read as MEKK3 PB1 HTS 103, Apaf-1 inh 14, MEKK2mut PB1 HTS 11, MEKK2wt PB1 HTS 142*, UBC13 polyUb -1, UCH37 DUB inh 4, MEKK2wt confirm 111, MEKK2mut confirm 4 and MEKK3-MEK5 inh 103.
NNc1nc2ccc(Cl)cc2s1 was read as MEKK3 PB1 HTS 132*, Apaf-1 inh 0, MEKK2mut PB1 HTS 0, MEKK2wt PB1 HTS 105, UBC13 polyUb -2, UCH37 DUB inh -20, MEKK2wt confirm 106, MEKK2mut confirm 0 and MEKK3-MEK5 inh 103.
Screening O=C(/C=C/c1ccc(O)cc1)c1ccccc1 returned MEKK3 PB1 HTS 85, Apaf-1 inh 3, MEKK2mut PB1 HTS -13, MEKK2wt PB1 HTS 85, UBC13 polyUb -12 and UCH37 DUB inh 5.
`CCC1=C(OC(=O)N(CC)CC)N2C(=O)OC(=NCCOC)[C@]2(Cc2ccccc2)[C@H]2C1=CC[C@H]1C(=O)N(CC(=O)OC)C(=O)[C@H]12` gave MEKK3 PB1 HTS 94, Apaf-1 inh 22, MEKK2mut PB1 HTS 3, MEKK2wt PB1 HTS 95, UBC13 polyUb -2 and UCH37 DUB inh -1.
O=[N+]([O-])c1ccc(N2CCN(c3ccccc3O)CC2)c(Cl)c1 was read as MEKK3 PB1 HTS 98, Apaf-1 inh 18, MEKK2mut PB1 HTS -2, MEKK2wt PB1 HTS 97, UBC13 polyUb -5 and UCH37 DUB inh 0.
Screening COc1ccc2c(c1)C(=O)OC2CC(=O)O (centres undefined) returned MEKK3 PB1 HTS 9.0*[inhibitor], Apaf-1 inh -6, MEKK2mut PB1 HTS -15, MEKK2wt PB1 HTS 14*[inhibitor], UBC13 polyUb 0, UCH37 DUB inh -1, MEKK2wt confirm 105, MEKK2mut confirm 0 and MEKK3-MEK5 inh 105.
`Cc1cc([N+](=O)[O-])cc2c1NC(=O)C2(O)N1CCCCCC1` (centres undefined) gave MEKK3 PB1 HTS 163*, Apaf-1 inh 1, MEKK2mut PB1 HTS 2, MEKK2wt PB1 HTS 118, UBC13 polyUb -10, MEKK2wt confirm 111, MEKK2mut confirm 4 and MEKK3-MEK5 inh 106.
Screening O=[N+]([O-])c1ccc(/C=C/C2=NN(c3ccccc3)C(c3ccco3)C2)cc1 (centres undefined) returned UCH37 DUB inh 10.
CSC1=C(C#N)C2(CCCC2)C(C#N)=C(N)N1 was read as MEKK3 PB1 HTS 106, Apaf-1 inh 6, MEKK2mut PB1 HTS 11, MEKK2wt PB1 HTS 105, UBC13 polyUb 3 and UCH37 DUB inh 7.
For Cc1ccc(C)c2[nH]c(=O)c(CN(CC3CCCO3)C(=S)NCc3ccco3)cc12 (centres undefined) the results were MEKK3 PB1 HTS 129*, Apaf-1 inh -6, MEKK2mut PB1 HTS 29, MEKK2wt PB1 HTS 116, UBC13 polyUb 14, UCH37 DUB inh -1, MEKK2wt confirm 101, MEKK2mut confirm 5 and MEKK3-MEK5 inh 104.
For OC(COc1ccccc1Cl)CN1CCN(CC(O)COc2ccccc2Cl)CC1 (centres undefined) the results were MEKK3 PB1 HTS 109, Apaf-1 inh 27, MEKK2mut PB1 HTS 35*, MEKK2wt PB1 HTS 150*, UBC13 polyUb 17, UCH37 DUB inh 5, MEKK2wt confirm 155, MEKK2mut confirm 27 and MEKK3-MEK5 inh 104.
CN(CC(=O)NCCc1ccc(F)cc1)Cc1cccc(Cl)c1 was read as MEKK3 PB1 HTS 5.0*[inhibitor], Apaf-1 inh 15, MEKK2mut PB1 HTS -28, MEKK2wt PB1 HTS 6.0*[inhibitor], UBC13 polyUb -6, UCH37 DUB inh 4, MEKK2wt confirm 108, MEKK2mut confirm 9 and MEKK3-MEK5 inh 108.
Clc1ccc(-c2csc3ncnc(Cl)c23)cc1 was read as MEKK3 PB1 HTS 130*, Apaf-1 inh 12, MEKK2mut PB1 HTS 0, MEKK2wt PB1 HTS 104, UBC13 polyUb 1, UCH37 DUB inh 2, MEKK2wt confirm 104, MEKK2mut confirm 8 and MEKK3-MEK5 inh 104.
For COc1ccc(C(=O)C[n+]2ccccc2C)cc1 the results were MEKK3 PB1 HTS 143*, Apaf-1 inh 3, MEKK2mut PB1 HTS 1, MEKK2wt PB1 HTS 108, UBC13 polyUb 11, UCH37 DUB inh 4, MEKK2wt confirm 104, MEKK2mut confirm 7 and MEKK3-MEK5 inh 105.
For CCC(=O)N(CCc1ccccc1)Cc1cc2ccc(OC)cc2[nH]c1=O the results were MEKK3 PB1 HTS 101, Apaf-1 inh 9, MEKK2mut PB1 HTS 2, MEKK2wt PB1 HTS 102, UBC13 polyUb 3 and UCH37 DUB inh -1.
Cc1[nH]n(-c2nc(-c3ccccc3)cc(=O)[nH]2)c(=O)c1CCO was read as MEKK3 PB1 HTS 92, Apaf-1 inh -4, MEKK2mut PB1 HTS -7, MEKK2wt PB1 HTS 91, UBC13 polyUb -14 and UCH37 DUB inh 5.
For COc1ccc(N2C(=O)C3ON(C4SC(=S)N(C)C4(C)C)C(c4ccc(Cl)cc4)C3C2=O)cc1 (centres undefined) the results were MEKK3 PB1 HTS 151*, Apaf-1 inh 12, MEKK2mut PB1 HTS 0, MEKK2wt PB1 HTS 108, UBC13 polyUb 1, MEKK2wt confirm 99, MEKK2mut confirm -2 and MEKK3-MEK5 inh 98.
For COc1c2occc2c(OC(C)=O)c2c(=O)cc(C)oc12 the results were MEKK3 PB1 HTS 80*[inhibitor], Apaf-1 inh 1, MEKK2mut PB1 HTS 49*, MEKK2wt PB1 HTS 79, UBC13 polyUb 11, UCH37 DUB inh 4, MEKK2wt confirm 98, MEKK2mut confirm -5 and MEKK3-MEK5 inh 100.

Assay outcomes: PubChem, several laboratories
